In ChEMBL document CHEMBL4028913, “Discovery of Novel Potent VEGFR-2 Inhibitors Exerting Significant Antiproliferative Activity against Cancer Cell Lines” (J Med Chem, 2018):
The source made the active and inactive calls. No cut-off for these calls is given here.

How the values were obtained:
A549 = test: Cytotoxicity against human A549 cells after 48 hrs by SRB assay; assay type: functional; settings: A549, 48 h
Method in brief: (§1)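 NCI-60 panel; cells grown in RPMI 1640 with 5% FBS and 2 mM L-glutamine, plated at 5000–40 000 cells/well by doubling time, preincubated 24 h (37 °C, 5% CO2). Drug added at five concentrations, 1-log steps from 10−4 to 10−8 M, for 48 h. Fixed with TCA, stained with 0.4% SRB, absorbance read at 515 nm. Percent growth computed against time-zero and untreated controls; GI50, TGI and LC50 derived.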

OVCAR-4 = test: Cytotoxicity against human OVCAR4 cells after 48 hrs by SRB assay; assay type: functional; settings: OVCAR-4, 48 h; method in brief: as §1
[1] = Potency index, ratio of sunitinib GI50 to test compound GI50 for human prostate cancer cells; assay type: functional, Prostate cancer cell
T47D = test: Cytotoxicity against human T47D cells after 48 hrs by SRB assay; assay type: functional
Method in brief: (§2)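 NCI-60 panel, five doses at 1-log steps from 10−4 to 10−8 M. Cells grown in RPMI 1640 with 5% FBS and 2 mM L-glutamine, seeded at 5000–40 000 cells/well and preincubated 24 h. Tz plates were TCA-fixed at drug addition. Drug exposure 48 h at 37 °C, then TCA fixation, 0.4% SRB stain and absorbance at 515 nm. GI50 taken from percent growth relative to Tz and control.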

[2] = Potency index, ratio of test compound LC50 to sorafenib LC50 for human renal cancer cells; assay type: functional, Renal cancer cell
DU-145 = test: Cytotoxicity against human DU145 cells after 48 hrs by SRB assay; assay type: functional; settings: DU-145, 48 h; method in brief: as §1
Leukemia cell = test: Potency index, ratio of sorafenib GI50 to test compound GI50 for human leukemia cells; assay type: functional
Method in brief: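 GI50 is the concentration giving 50% reduction in net protein increase relative to control. Potency index is the reference-drug GI50 divided by the test-compound GI50.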

UO-31 = test: Cytotoxicity against human UO31 cells after 48 hrs by SRB assay; assay type: functional; settings: UO-31, 48 h; method in brief: as §2
[3] = Potency index, ratio of test compound LC50 to sunitinib LC50 for human prostate cancer cells; assay type: functional, Prostate cancer cell
[4] = molecular target: Ephrin type-A receptor 2 (Homo sapiens) (UniProt P29317); test: Inhibition of human EPHA2 at 0.5 uM relative to control
SNB-19 = test: Cytotoxicity against human SNB19 cells after 48 hrs by SRB assay; assay type: functional; settings: SNB-19, 48 h; method in brief: as §1
Hs-578T = test: Cytotoxicity against human Hs 578T cells after 48 hrs by SRB assay; assay type: functional; method in brief: as §1
MOLT-4 = test: Cytotoxicity against human MOLT4 cells after 48 hrs by SRB assay; assay type: functional; settings: MOLT-4, 48 h; method in brief: as §1
HCC 2998 = test: Cytotoxicity against human HCC2998 cells after 48 hrs by SRB assay; assay type: functional; settings: HCC 2998, 48 h; method in brief: as §1
[5] = molecular target: Tyrosine-protein kinase ABL1 (Homo sapiens) (UniProt P00519); settings: at 0.5 µM
UACC-257 = test: Cytotoxicity against human UACC257 cells after 48 hrs by SRB assay; assay type: functional; settings: UACC-257, 48 h; method in brief: as §2
[6] = Potency index, ratio of sunitinib GI50 to test compound GI50 for human non-small cell lung cancer cells; assay type: functional
[7] = molecular target: Vascular endothelial growth factor receptor 3 (Homo sapiens) (UniProt P35916); test: Inhibition of human Flt4 at 0.5 uM relative to control
KM12 = test: Cytotoxicity against human KM12 cells after 48 hrs by SRB assay; assay type: functional; settings: KM12, 48 h; method in brief: as §1
[8] = read-out: LC50 (the source's name)

Sequence of Vascular endothelial growth factor receptor 3 (Homo sapiens) (P35916 whole entry): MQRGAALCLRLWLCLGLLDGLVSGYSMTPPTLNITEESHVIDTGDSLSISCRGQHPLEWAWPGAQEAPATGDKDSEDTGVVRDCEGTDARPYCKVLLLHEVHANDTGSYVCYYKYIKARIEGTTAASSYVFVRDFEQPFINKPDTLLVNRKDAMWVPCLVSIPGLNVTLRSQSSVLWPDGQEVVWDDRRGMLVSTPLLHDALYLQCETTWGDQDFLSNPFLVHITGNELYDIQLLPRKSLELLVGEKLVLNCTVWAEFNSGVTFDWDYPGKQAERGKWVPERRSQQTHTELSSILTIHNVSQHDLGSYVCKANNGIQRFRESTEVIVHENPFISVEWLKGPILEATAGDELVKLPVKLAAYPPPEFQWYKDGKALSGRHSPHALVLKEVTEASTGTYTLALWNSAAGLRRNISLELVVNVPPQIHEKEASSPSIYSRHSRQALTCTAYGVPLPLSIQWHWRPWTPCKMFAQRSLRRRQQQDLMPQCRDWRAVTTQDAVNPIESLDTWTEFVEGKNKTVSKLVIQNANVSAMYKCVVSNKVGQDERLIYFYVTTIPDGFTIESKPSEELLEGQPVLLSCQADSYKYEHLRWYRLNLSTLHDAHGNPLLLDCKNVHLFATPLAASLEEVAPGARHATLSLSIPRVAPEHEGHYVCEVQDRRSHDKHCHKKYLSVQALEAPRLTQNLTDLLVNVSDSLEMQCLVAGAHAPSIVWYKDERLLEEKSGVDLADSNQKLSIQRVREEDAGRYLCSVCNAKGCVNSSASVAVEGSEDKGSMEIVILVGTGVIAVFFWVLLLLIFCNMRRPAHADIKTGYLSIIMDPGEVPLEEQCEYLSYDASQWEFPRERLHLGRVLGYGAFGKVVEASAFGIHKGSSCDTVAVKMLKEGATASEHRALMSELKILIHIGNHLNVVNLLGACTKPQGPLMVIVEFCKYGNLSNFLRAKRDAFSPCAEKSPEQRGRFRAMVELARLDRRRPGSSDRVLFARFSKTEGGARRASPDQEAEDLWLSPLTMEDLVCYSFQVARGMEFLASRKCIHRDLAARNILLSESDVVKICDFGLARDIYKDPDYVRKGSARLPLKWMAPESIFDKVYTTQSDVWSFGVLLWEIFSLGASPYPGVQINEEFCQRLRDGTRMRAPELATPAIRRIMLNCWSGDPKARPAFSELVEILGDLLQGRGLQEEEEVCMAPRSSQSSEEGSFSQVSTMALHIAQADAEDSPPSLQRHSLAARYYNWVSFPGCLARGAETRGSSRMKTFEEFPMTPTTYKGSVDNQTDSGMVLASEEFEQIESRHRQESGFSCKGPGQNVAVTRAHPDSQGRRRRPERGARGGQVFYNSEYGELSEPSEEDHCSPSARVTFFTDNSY
Sequence of Ephrin type-A receptor 2 (Homo sapiens) (P29317 whole entry): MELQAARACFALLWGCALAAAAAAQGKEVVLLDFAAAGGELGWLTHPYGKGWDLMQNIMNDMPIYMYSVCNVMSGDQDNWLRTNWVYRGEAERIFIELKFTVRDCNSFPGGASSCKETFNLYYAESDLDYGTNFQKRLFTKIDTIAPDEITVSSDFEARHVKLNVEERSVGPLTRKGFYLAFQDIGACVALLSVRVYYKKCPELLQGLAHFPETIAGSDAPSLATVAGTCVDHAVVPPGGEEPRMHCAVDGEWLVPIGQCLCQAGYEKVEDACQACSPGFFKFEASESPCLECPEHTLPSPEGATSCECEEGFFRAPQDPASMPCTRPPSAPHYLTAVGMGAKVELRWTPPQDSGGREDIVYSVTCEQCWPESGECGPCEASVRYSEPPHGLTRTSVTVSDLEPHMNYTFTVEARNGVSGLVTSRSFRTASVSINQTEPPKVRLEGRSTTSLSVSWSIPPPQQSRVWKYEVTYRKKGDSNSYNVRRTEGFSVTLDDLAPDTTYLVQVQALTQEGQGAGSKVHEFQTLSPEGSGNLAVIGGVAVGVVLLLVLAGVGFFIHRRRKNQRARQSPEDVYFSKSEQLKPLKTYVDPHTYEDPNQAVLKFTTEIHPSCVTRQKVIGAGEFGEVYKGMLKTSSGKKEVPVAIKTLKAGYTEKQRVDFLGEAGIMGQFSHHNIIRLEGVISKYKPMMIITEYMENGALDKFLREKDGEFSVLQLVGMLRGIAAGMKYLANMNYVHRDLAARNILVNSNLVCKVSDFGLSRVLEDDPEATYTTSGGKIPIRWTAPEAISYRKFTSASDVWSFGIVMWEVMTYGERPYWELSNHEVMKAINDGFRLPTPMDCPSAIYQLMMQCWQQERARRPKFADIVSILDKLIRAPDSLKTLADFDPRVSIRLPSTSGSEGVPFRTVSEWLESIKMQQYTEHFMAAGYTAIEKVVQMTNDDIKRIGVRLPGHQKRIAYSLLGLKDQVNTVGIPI
Sequence of Tyrosine-protein kinase ABL1 (Homo sapiens) (P00519 whole entry): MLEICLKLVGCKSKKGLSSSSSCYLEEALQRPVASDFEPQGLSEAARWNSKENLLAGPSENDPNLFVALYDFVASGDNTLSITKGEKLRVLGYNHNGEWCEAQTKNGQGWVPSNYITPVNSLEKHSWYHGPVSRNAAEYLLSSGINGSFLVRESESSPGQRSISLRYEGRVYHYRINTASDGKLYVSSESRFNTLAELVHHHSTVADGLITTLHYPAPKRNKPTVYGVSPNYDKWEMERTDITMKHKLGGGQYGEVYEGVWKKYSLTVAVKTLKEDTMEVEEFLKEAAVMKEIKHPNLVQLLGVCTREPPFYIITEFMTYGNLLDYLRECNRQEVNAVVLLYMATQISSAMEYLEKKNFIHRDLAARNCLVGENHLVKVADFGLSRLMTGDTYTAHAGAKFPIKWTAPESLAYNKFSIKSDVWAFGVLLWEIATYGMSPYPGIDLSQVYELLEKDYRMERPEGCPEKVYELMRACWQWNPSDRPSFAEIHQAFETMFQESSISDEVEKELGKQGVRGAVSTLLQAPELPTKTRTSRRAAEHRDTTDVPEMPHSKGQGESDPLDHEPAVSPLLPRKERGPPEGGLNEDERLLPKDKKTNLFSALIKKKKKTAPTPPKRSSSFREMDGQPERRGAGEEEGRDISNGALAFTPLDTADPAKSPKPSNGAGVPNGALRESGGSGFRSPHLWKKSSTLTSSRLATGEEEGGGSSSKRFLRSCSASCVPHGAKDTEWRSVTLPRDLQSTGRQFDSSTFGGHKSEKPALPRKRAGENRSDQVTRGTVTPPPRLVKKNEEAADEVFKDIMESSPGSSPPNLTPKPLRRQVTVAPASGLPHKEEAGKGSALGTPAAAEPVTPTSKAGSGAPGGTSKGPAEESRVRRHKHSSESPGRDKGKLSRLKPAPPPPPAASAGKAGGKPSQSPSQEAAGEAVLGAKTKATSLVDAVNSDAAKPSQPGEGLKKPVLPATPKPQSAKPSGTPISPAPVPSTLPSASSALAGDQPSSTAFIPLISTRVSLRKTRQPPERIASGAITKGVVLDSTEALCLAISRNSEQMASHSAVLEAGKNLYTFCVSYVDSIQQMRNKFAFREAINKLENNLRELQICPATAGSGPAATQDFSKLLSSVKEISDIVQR

## COc1cc2ncnc(Oc3ccc(NC(=O)Nc4ccc(CN5CCOCC5)c(C(F)(F)F)c4)c4ccccc34)c2cc1OC
A549
  GI50: 0.55 µM
  TGI: 10.7 µM
A549; [8]
  CC50: 81.3 µM
OVCAR-4
  GI50: 0.12 µM
  TGI: 10.5 µM
OVCAR-4; [8]
  CC50: 35.5 µM
[1]
  RatioGI50: 1.5
T47D
  GI50: 0.25 µM
  TGI: 4.27 µM
T47D; [8]
  CC50: > 100 µM
[2]
  RatioLC50: 2
DU-145
  GI50: 1.55 µM
  TGI: 13.2 µM
DU-145; [8]
  CC50: 44.7 µM
Leukemia cell
  RatioGI50: 3.9 - 9.5
UO-31
  GI50: 0.2 µM
  TGI: 10.2 µM
UO-31; [8]
  CC50: 38 µM
[3]
  RatioLC50: 1.7
[4]
  inhibition: Active
SNB-19
  GI50: 2.57 µM
  TGI: 14.1 µM
SNB-19; [8]
  CC50: 43.6 µM
Hs-578T
  GI50: 1.12 µM
  TGI: 9.33 µM
Hs-578T; [8]
  CC50: > 100 µM
MOLT-4
  GI50: 0.19 µM
  TGI: 1.82 µM
MOLT-4; [8]
  CC50: > 100 µM
HCC 2998
  GI50: 5.25 µM
  TGI: 20.9 µM
HCC 2998; [8]
  CC50: 75.9 µM
[5]
  inhibition: Active
UACC-257
  GI50: 0.79 µM
  TGI: 3.98 µM
UACC-257; [8]
  CC50: 47.9 µM
[6]
  RatioGI50: 5 - 7.7
[7]
  inhibition: Active
KM12
  GI50: 0.2 µM
  TGI: 2.51 µM
KM12; [8]
  CC50: > 100 µM
